# In ChEMBL document CHEMBL4049428, “Exploring Derivatives of Quinazoline Alkaloid l-Vasicine as Cap Groups in the Design and Biological Mechanistic Evaluation of Novel Antitumor Histone Deacetylase Inhibitors” (J Med Chem, 2017):
# The source made the active and inactive calls. The rule behind the calls is not given here.
# Key:
# HL-60 [1] = experiment: Induction of mitochondrial membrane potential loss in human HL60 cells at 10 uM measured after 48 hrs by Rh123 dye-based flow cytometric analysis (reference value: 5.6%); type: functional
# Summary of the method: (§1)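 Cells seeded in 6-well plates 2-4 h, then 48 h with compound; Rh-123 1 µM added for the final half hour; cells centrifuged, washed twice in PBS, resuspended in PBS, and Ψm loss quantified by flow cytometry as percentage of cells.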
# HL-60 [2] = experiment: Induction of mitochondrial membrane potential loss in human HL60 cells assessed as intact mitochondrial membrane potential at 1 uM measured after 48 hrs by Rh123 dye-based flow cytometric analysis (reference value: 91.3%); type: functional; summary of the method: as §1
# HL-60 [3] = experiment: Induction of autophagy in human HL60 cells assessed as acidic vacuole formation in cytoplasm at 10 uM after 48 hrs by acridine orange dye-based fluorescent microscopic analysis; type: functional, cell-based
# Summary of the method: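 Cells treated 48 h with a range of compound concentrations, SAHA 1.0 µM as positive control; acridine orange 1 µg/ml added 15 min before end at 37°C; cells washed in PBS and acidic vacuoles viewed by fluorescence microscopy.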
# MOLT-4 [4] = experiment: Induction of mitochondrial membrane potential loss in human MOLT4 cells assessed as intact mitochondrial membrane potential at 1 uM measured after 48 hrs by Rh123 dye-based flow cytometric analysis (reference value: 90.4%); type: functional; summary of the method: as §1
# MOLT-4 [5] = experiment: Induction of mitochondrial membrane potential loss in human MOLT4 cells at 5 uM measured after 48 hrs by Rh123 dye-based flow cytometric analysis (reference value: 9.6%); type: functional; summary of the method: as §1
# Caco-2 = experiment: Cytotoxicity against human Caco2 cells assessed as growth inhibition at 10 uM after 48 hrs by MTT assay; type: functional; conditions: Caco-2, 48 h, read-out: GI
# Summary of the method: (§2)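 MTT assay, 48 h exposure; adherent lines seeded 12 h and suspension lines 4 h before compound. Media: RPMI-1640/10% FCS (THP-1, HL-60, Colo-205, Caco-2, A549), DMEM/10% FCS (A549, MIAPaCa-2, MCF-7). MTT 4 h, formazan dissolved in DMSO, absorbance 570 nm. Mean ± S.D of three experiments in triplicate; SAHA 5 µM reference.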
# HL-60 [6] = experiment: Induction of autophagy in human HL60 cells assessed as intracellular LC-3B distribution at 10 uM after 48 hrs by DAPI dye-based immunofluorescent microscopic analysis; type: functional, cell-based
# Summary of the method: (§3)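 After 48 h treatment (SAHA 1.0 µM control), cells put on poly-lysine coverslips, fixed 15 min in 4% paraformaldehyde, permeabilised with 0.1% Triton X-100, blocked in 10% BSA; anti-LC-3B 1:100 for 1 h, Alexa Fluor 488 secondary 1:500 for 1 h, DAPI 1 µg/ml counterstain; imaged with 60X oil objective.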
# Histone deacetylase 11 = Histone deacetylase 11 (Homo sapiens, UniProt Q96DB2); experiment: Inhibition of HDAC 11 in human HeLa nuclear extract using fluorogenic HDAC class 2A substrate measured after 60 mins by fluorometric analysis
# Histone deacetylase 11, sequence (Q96DB2 whole entry): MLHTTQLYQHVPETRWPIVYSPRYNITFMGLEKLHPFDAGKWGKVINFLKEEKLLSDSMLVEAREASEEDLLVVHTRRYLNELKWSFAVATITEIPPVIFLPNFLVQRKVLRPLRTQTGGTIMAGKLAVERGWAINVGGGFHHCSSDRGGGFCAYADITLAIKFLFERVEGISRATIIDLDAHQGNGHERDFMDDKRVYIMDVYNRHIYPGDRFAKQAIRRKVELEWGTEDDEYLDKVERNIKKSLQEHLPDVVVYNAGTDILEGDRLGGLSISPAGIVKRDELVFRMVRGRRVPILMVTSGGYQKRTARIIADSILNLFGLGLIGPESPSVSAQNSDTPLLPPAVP
# MOLT-4 [7] = experiment: Cytotoxicity against human MOLT4 cells assessed as growth inhibition at 10 uM after 48 hrs by MTT assay; type: functional; conditions: MOLT-4, 48 h, read-out: GI
# MOLT-4 [8] = experiment: Induction of autophagy in human MOLT4 cells assessed as intracellular LC-3B distribution at 10 uM after 48 hrs by DAPI dye-based immunofluorescent microscopic analysis; type: functional, cell-based; summary of the method: as §3
# HL-60 [9] = experiment: Cytotoxicity against human HL60 cells assessed as growth inhibition at 10 uM after 48 hrs by MTT assay; type: functional; conditions: HL-60, 48 h, read-out: GI; summary of the method: as §2
# HL-60 [10] = experiment: Induction of reactive oxygen species in human HL60 cells at 10 uM measured after 48 hrs by H2DCFDA dye-based flow cytometric analysis (reference value: 0.4%); type: functional
# HL-60 [11] = experiment: Induction of reactive oxygen species in human HL60 cells at 1 uM measured after 48 hrs by H2DCFDA dye-based flow cytometric analysis (reference value: 0.4%); type: functional
# THP-1 [12] = experiment: Antimigratory activity in human THP1 cells at 10 uM after 48 hrs by wound healing assay; type: functional, cell-based
# Summary of the method: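 THP-1 cells seeded at high density, attached overnight; monolayer scratched with a pipette tip, debris removed by PBS washes, then test compound added after wounding. Incubated 48 h under standard culture conditions (37°C, 5% CO2); wound images taken at various intervals from time zero.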
# MOLT-4 [13] = experiment: Induction of mitochondrial membrane potential loss in human MOLT4 cells at 10 uM measured after 48 hrs by Rh123 dye-based flow cytometric analysis (reference value: 9.6%); type: functional; summary of the method: as §1
# MCF7 = experiment: Cytotoxicity against human MCF7 cells assessed as growth inhibition at 10 uM after 48 hrs by MTT assay; type: functional; conditions: MCF7, 48 h, read-out: GI; summary of the method: as §2
# Mus musculus = experiment: Toxicity in CDF1 mouse assessed as mortality at 50 mg/kg, ip administered for 9 consecutive days measured up to 18 days; type: organism-based; conditions: in vivo, 432 h
# Summary of the method: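 P388 leukemia cells were harvested from 6–7-day-old ascites grown in the peritoneum of female DBA/2 mice. Female CDF1 mice (18–23 g) received 5×10^5 cells i.p. on day 0. Next day they were randomized into groups of 7 and dosed i.p. daily for 9 consecutive days; controls got 0.2 ml normal saline. Mortality was followed to day 18, with median survival time and %T/C calculated.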
# COLO 205 [14] = experiment: Cytotoxicity against human COLO205 cells assessed as growth inhibition after 48 hrs by MTT assay; type: functional, cell-based; conditions: COLO 205, 48 h
# THP-1 [15] = experiment: Cytotoxicity against human THP1 cells assessed as growth inhibition after 48 hrs by MTT assay; type: functional, cell-based; conditions: THP-1, 48 h
# A549 = experiment: Cytotoxicity against human A549 cells assessed as growth inhibition after 48 hrs by MTT assay; type: functional, cell-based; conditions: A549, 48 h
# MOLT-4 [16] = experiment: Induction of mitochondrial membrane potential loss in human MOLT4 cells assessed as intact mitochondrial membrane potential at 0.125 uM measured after 48 hrs by Rh123 dye-based flow cytometric analysis (reference value: 90.4%); type: functional; summary of the method: as §1
# HL-60 [17] = experiment: Induction of DNA damage in human HL60 cells by comet assay; type: functional, cell-based
# Summary of the method: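 Alkaline comet assay on HL-60 cells in 0.5% low-melting agarose; lysis 2 h cold (2.5 M NaCl, 100 mM Na2EDTA, 10 mM Tris, pH 10, plus 1% Triton X-100); electrophoresis pH>13, 24 V, 300 mA, 40 min; neutralised pH 7.5, ethidium bromide stained; about 100 cells scored by image analysis, dim light.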
# COLO 205 [18] = experiment: Cytotoxicity against human COLO205 cells assessed as growth inhibition at 10 uM after 48 hrs by MTT assay; type: functional; conditions: COLO 205, 48 h, read-out: GI; summary of the method: as §2
# HL-60 [19] = experiment: Induction of reactive oxygen species in human HL60 cells at 0.125 uM measured after 48 hrs by H2DCFDA dye-based flow cytometric analysis (reference value: 0.4%); type: functional
# Histone deacetylase 3 = Histone deacetylase 3 (Homo sapiens, UniProt O15379); experiment: Inhibition of HDAC 3 in human HeLa nuclear extract using HDAC substrate-3 measured after 60 mins by fluorometric analysis
# Histone deacetylase 3, sequence (O15379 whole entry): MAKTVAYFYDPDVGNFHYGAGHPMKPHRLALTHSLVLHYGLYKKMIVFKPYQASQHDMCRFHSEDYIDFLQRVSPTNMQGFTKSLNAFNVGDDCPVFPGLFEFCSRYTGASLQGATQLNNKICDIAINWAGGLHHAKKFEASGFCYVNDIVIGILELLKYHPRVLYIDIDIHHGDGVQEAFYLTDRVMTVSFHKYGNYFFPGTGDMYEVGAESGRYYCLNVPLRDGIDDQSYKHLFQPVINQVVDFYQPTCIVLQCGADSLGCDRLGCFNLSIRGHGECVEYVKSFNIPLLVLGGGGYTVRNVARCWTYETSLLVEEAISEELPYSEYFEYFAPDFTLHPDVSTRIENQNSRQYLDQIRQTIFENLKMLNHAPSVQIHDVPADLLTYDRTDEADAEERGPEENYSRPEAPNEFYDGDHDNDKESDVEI
# Histone deacetylase 2 = Histone deacetylase 2 (Homo sapiens, UniProt Q92769); experiment: Inhibition of HDAC 2 in human HeLa nuclear extract using HDAC substrate-3 measured after 60 mins by fluorometric analysis
# Histone deacetylase 2, sequence (Q92769 whole entry): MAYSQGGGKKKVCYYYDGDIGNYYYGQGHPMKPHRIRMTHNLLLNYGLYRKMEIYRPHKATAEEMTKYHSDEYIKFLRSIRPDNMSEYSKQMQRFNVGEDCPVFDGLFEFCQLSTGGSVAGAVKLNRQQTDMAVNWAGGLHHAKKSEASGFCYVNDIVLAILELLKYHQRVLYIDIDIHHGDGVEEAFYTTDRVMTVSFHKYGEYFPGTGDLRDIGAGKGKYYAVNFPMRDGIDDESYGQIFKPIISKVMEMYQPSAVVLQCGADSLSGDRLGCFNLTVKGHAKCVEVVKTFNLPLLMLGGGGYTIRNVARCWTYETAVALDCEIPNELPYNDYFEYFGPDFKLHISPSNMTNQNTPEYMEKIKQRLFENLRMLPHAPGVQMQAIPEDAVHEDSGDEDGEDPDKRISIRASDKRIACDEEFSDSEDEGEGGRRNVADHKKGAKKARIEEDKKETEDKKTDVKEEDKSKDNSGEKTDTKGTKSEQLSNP
# MOLT-4 [20] = experiment: Cytotoxicity against human MOLT4 cells assessed as growth inhibition after 48 hrs by MTT assay; type: functional, cell-based; conditions: MOLT-4, 48 h
structure (smiles),measurement,setting,value
O=C(CCCCCCC(=O)Nc1ccccc1CN1CC[C@H](O)C1)NO,Activity,HL-60 [1],32%
same,Activity,HL-60 [2],90.4%
same,Activity,HL-60 [3],Active
same,Activity,MOLT-4 [4],95.1%
same,Activity,MOLT-4 [5],57.5%
same,inhibition of growth at 10 µM,Caco-2,58%
same,Activity,HL-60 [6],Active
same,IC50,Histone deacetylase 11,> 10000 nM
same,inhibition of growth at 10 µM,MOLT-4 [7],91%
same,Activity,MOLT-4 [8],Active
same,inhibition of growth at 10 µM,HL-60 [9],95%
same,Activity,HL-60 [10],0.1%
same,Activity,HL-60 [11],0.6%
same,Activity,THP-1 [12],Active
same,Activity,MOLT-4 [13],67.5%
same,inhibition of growth at 10 µM,MCF7,93%
same,Activity,Mus musculus,Non-Toxic
same,IC50,COLO 205 [14],600 nM
same,IC50,THP-1 [15],1300 nM
same,IC50,A549,7000 nM
same,Activity,MOLT-4 [16],97.6%
same,Activity,HL-60 [17],Dose-dependent effect
same,inhibition of growth at 10 µM,COLO 205 [18],92%
same,Activity,HL-60 [19],1%
same,IC50,Histone deacetylase 3,368 nM
same,IC50,Histone deacetylase 2,268 nM
same,IC50,MOLT-4 [20],810 nM
